Assay results published in ChEMBL document CHEMBL4052661, “Structure Based Design of N-(3-((1H-Pyrazolo[3,4-b]pyridin-5-yl)ethynyl)benzenesulfonamides as Selective Leucine-Zipper and Sterile-α Motif Kinase (ZAK) Inhibitors” (J Med Chem, 2017).
pIC50: −log10 of the molar value.

Tests used:
[1] = biological target: T1, Mitogen-activated protein kinase kinase kinase 20 (Homo sapiens, UniProt Q9NYL2); experiment: Inhibition of N-terminal GST-tagged recombinant human full-length ZAK expressed in baculovirus infected Sf9 insect cells using MBP as substrate after 30 mins by ADP-Glo assay
T1 sequence (Q9NYL2 whole entry): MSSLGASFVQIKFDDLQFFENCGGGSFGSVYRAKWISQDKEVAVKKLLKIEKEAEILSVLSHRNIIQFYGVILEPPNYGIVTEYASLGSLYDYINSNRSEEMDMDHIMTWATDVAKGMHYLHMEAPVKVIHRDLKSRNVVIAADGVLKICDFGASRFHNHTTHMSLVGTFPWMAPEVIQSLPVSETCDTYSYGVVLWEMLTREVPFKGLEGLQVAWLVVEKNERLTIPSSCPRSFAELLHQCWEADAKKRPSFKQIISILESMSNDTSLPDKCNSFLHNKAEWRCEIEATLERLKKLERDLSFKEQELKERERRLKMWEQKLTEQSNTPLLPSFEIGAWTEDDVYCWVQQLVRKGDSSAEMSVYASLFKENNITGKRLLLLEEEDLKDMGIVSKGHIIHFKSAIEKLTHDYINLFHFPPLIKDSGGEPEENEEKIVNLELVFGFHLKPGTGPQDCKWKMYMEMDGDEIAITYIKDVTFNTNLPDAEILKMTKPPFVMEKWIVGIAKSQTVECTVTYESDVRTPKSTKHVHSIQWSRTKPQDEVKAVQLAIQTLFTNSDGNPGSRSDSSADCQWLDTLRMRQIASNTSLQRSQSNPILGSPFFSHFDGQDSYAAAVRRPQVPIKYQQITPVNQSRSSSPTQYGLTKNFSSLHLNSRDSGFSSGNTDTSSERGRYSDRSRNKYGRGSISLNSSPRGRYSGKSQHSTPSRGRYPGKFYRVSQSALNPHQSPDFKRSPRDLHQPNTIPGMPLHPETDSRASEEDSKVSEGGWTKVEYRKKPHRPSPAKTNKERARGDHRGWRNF
Outline: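 ZAK activity by ADP-Glo luminescence with MBP as substrate, ATP and serially diluted compound. Reaction started by adding ATP and run 30 min at room temperature. ADP-Glo reagent was added to stop it (40 min), then detection reagent for 30 min before reading luminescence. Curves fitted; each experiment repeated at least 3 times.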

[2] = biological target: T1, Mitogen-activated protein kinase kinase kinase 20
[3] = biological target: Serine/threonine-protein kinase B-raf (Homo sapiens, UniProt P15056, V600E); experiment: Inhibition of recombinant human B-RAF V600E mutant using Ser/Thr3 as substrate after 1 hr by FRET-based Z'-Lyte assay
Serine/threonine-protein kinase B-raf (Homo sapiens, UniProt P15056, V600E), sequence (P15056 2-766 V600E limits assumed): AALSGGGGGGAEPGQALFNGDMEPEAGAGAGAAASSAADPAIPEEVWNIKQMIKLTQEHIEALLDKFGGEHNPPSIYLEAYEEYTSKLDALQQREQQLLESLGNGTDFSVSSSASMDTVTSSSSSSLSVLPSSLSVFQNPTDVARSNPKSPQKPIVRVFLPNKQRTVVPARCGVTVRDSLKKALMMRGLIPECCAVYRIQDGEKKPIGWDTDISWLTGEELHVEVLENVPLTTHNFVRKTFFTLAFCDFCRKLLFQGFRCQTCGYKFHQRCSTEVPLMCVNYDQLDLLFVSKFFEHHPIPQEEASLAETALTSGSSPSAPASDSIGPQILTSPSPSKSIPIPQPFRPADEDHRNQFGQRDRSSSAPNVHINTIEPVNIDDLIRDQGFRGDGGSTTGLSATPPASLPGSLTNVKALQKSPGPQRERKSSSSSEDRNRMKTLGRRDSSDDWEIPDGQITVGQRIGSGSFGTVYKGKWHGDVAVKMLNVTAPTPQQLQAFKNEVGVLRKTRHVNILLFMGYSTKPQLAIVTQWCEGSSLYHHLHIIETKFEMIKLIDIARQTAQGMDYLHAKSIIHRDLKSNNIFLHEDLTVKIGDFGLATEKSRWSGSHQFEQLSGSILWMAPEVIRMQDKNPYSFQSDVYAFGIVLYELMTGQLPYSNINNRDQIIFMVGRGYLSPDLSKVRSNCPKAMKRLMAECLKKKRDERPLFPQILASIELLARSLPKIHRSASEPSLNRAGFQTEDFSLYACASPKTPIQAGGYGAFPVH

[4] = biological target: Serine/threonine-protein kinase B-raf (Homo sapiens, UniProt P15056); experiment: Inhibition of wild type GST-tagged recombinant human full-length B-RAF expressed in baculovirus expression system using Ser/Thr3 as substrate after 1 hr by FRET-based Z'-Lyte assay
Serine/threonine-protein kinase B-raf (Homo sapiens, UniProt P15056), sequence (P15056 whole entry): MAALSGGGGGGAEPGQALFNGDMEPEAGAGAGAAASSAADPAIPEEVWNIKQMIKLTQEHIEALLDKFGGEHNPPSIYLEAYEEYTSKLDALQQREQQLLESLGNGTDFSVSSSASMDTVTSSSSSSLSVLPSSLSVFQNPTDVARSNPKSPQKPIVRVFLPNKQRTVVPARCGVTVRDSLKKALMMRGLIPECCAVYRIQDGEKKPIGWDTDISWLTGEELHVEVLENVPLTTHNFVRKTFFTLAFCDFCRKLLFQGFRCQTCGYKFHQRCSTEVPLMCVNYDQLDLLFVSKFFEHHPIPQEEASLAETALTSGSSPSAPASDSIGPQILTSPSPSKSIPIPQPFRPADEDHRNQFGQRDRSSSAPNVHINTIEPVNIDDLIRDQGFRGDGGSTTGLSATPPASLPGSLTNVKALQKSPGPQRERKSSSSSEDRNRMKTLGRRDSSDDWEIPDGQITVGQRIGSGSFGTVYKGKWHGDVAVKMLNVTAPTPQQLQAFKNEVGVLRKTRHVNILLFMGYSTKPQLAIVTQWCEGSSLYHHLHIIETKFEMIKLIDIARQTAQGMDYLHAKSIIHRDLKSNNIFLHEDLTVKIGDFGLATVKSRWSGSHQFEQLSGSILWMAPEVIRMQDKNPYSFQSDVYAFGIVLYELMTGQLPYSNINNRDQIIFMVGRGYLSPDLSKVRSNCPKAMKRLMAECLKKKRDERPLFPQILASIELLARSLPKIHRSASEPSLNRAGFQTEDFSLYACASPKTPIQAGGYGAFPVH
Outline: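 Z'-Lyte FRET assay with Ser/Thr3 peptide in kinase buffer; the final reaction held 0.002 ng B-Raf for wild type. Incubated 1 h at room temperature, then 1 h development to cleave nonphosphorylated peptide, then stop reagent. Means of 3 independent experiments.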

pIC50 [1]	pIC50 [2]	pIC50 [3]	pIC50 [4]	SMILES
8.02		< 5.00	< 5.70	COc1n[nH]c2ncc(C#Cc3c(F)ccc(NS(=O)(=O)c4cccc(Cl)c4Cl)c3F)cc12
8.12		< 5.15	< 6.00	COc1cccc(S(=O)(=O)Nc2ccc(F)c(C#Cc3cnc4[nH]nc(OC)c4c3)c2F)c1
7.77		< 5.00	< 6.00	COc1n[nH]c2ncc(C#Cc3c(F)ccc(NS(=O)(=O)c4ccc(Cl)cc4)c3F)cc12
7.92		< 5.00	< 5.00	COc1n[nH]c2ncc(C#Cc3c(F)ccc(NS(=O)(=O)c4cccc(C)c4)c3F)cc12
6.84		< 5.00	< 5.00	O=S(=O)(Nc1ccc(F)c(C#Cc2cnc3[nH]nc(OC4CCCC4)c3c2)c1F)c1cccc(Cl)c1

Second part, the molecule before the results:

SMILES	pIC50 [1]	pIC50 [2]	pIC50 [3]	pIC50 [4]
CCCS(=O)(=O)Nc1ccc(F)c(C(=O)c2c[nH]c3ncc(-c4ccc(Cl)cc4)cc23)c1F [VEMURAFENIB]	7.50	7.64		
O=S(=O)(Nc1ccc(F)c(C#Cc2cnc3[nH]ncc3c2)c1F)c1cccc(Cl)c1	8.29		< 5.00	< 5.30
Cn1ncc2cc(C#Cc3c(F)ccc(NS(=O)(=O)c4cccc(Cl)c4)c3F)cnc21	< 4.52		< 5.00	< 5.00
